# Assay results: ChEMBL document CHEMBL1144229, “RCAI-17, 22, 24-26, 29, 31, 34-36, 38-40, and 88, the analogs of KRN7000 with a sulfonamide linkage: their synthesis and bioactivity for mouse natural killer T cells to produce Th2-biased cytokines” (Bioorg Med Chem, 2008)
# Calls of active or inactive are those of the source. No cut-off for these calls is given here.
# What was measured:
# Type in all cases: functional, cell-based
# [1] = tested on: T-cell; assay: Induction of IL4 production in C57BL/6 mouse natural killer T cells after 48 hrs by cytometric bead array
# Method in brief: (§1)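 Spleen cells (approx. 4 × 10⁵) from female C57BL/6 mice aged 6–8 weeks were cultured 48 h at 37 °C in humidified 5% CO₂. Medium was RPMI 1640 with 10% heat-inactivated FCS, 2 mM L-glutamine, penicillin/streptomycin and 10 mM Hepes, plus glycolipid at 2, 20 or 200 ng/mL. Supernatant IFN-γ, IL-4 and IL-13 were read by cytometric bead array with PE detection, interpolated from standard curves. Values are means of three wells.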
# [2] = tested on: T-cell; assay: Induction of IL13 production in C57BL/6 mouse natural killer T cells after 48 hrs by cytometric bead array; method in brief: as §1
# [3] = tested on: T-cell; assay: Induction of IFN-gamma production in C57BL/6 mouse natural killer T cells upto 200 ng/ml after 48 hrs by cytometric bead array relative to KRN7000; method in brief: as §1
# [4] = tested on: T-cell; assay: Induction of IL4 production in C57BL/6 mouse natural killer T cells at 2 ng/ml after 48 hrs by cytometric bead array; method in brief: as §1
# [5] = tested on: T-cell; assay: Induction of IL13 production in C57BL/6 mouse natural killer T cells at 2 ng/ml after 48 hrs by cytometric bead array; method in brief: as §1
# [6] = tested on: T-cell; assay: Induction of IFN-gamma production in C57BL/6 mouse natural killer T cells after 48 hrs by cytometric bead array
# Method in brief: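 Spleen cells (about 4 × 10⁵) from female C57BL/6 mice aged 6–8 weeks, in RPMI 1640 with 10% heat-inactivated FCS, glutamine, antibiotics and Hepes, at 37 °C in 5% CO₂. Cells were stimulated with glycolipid at 2, 20 or 200 ng/mL for 48 h. Supernatant IFN-γ was measured by cytometric bead array on FACS against a kit standard curve. Mean of three wells.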
SMILES,Activity [1],Activity [2],Activity [3],Activity [4],Activity [5],Activity [6]
CCCCCCCCCCCCCC[C@@H](O)[C@@H](O)[C@H](CO[C@H]1O[C@H](CO)[C@H](O)[C@H](O)[C@H]1O)NS(=O)(=O)c1cccc(C)c1,Active,Active,inactive,–,–,–
CCCCCCCCCCCCCC[C@@H](O)[C@@H](O)[C@H](CO[C@H]1O[C@H](CO)[C@H](O)[C@H](O)[C@H]1O)NS(=O)(=O)c1ccc(NC(C)=O)cc1,Active,Active,inactive,Active,Active,–
CCCCCCCCCCCCCCCCS(=O)(=O)N[C@@H](CO[C@H]1O[C@H](CO)[C@H](O)[C@H](O)[C@H]1O)[C@H](O)[C@H](O)CCCCCCCCCCCCCC,–,–,inactive,–,–,–
CCCCCCCCCCCCCC[C@@H](O)[C@@H](O)[C@H](CC[C@H]1O[C@H](CO)[C@H](O)[C@H](O)[C@H]1O)NS(=O)(=O)c1ccc(C)cc1,inactive,inactive,–,–,–,inactive
CCCCCCCCCCCCCC[C@@H](O)[C@@H](O)[C@H](CO[C@H]1O[C@H](CO)[C@H](O)[C@H](O)[C@H]1O)NC(=O)c1ccc(C)cc1,–,–,–,–,–,inactive
CCCCCCCCCCCCCC[C@@H](O)[C@@H](O)[C@H](CO[C@H]1O[C@H](CO)[C@H](O)[C@H](O)[C@H]1O)NS(=O)(=O)c1cccc2ccccc12,Active,Active,inactive,–,–,–
CCCCCCCCCCCCCC[C@@H](O)[C@@H](O)[C@H](CO[C@H]1O[C@H](CO)[C@H](O)[C@H](O)[C@H]1O)NS(=O)(=O)c1ccc(C)cc1,Active,Active,inactive,–,–,–
CCCCCCCCCCCCCCCCCCCCCCCCCC(=O)N[C@@H](CO[C@H]1O[C@H](CO)[C@H](O)[C@H](O)[C@H]1O)[C@H](O)[C@H](O)CCCCCCCCCCCCCC,Active,Active,–,–,–,–
CCCCCCCCCCCCCCCCCCCCCCCC(=O)N[C@@H](CO[C@H]1O[C@H](CO)[C@H](O)[C@H](O)[C@H]1O)[C@H](O)[C@H](O)CCCCC,Active,Active,–,–,–,–
CCCCCCCCCCCCCCCCCC(=O)N[C@@H](CO[C@H]1O[C@H](CO)[C@H](O)[C@H](O)[C@H]1O)[C@H](O)[C@H](O)CCCCCCCCCCCCCC,–,–,–,–,–,Active
CCCCCCCCCCCCCC[C@@H](O)[C@@H](O)[C@H](CO[C@H]1O[C@H](CO)[C@H](O)[C@H](O)[C@H]1O)NS(=O)(=O)c1ccc(-c2ccccc2)cc1,Active,Active,inactive,–,–,–
CCCCCCCCCCCCCC[C@@H](O)[C@@H](O)[C@H](CO[C@H]1O[C@H](CO)[C@H](O)[C@H](O)[C@H]1O)NS(=O)(=O)c1ccccc1C,Active,Active,inactive,–,–,–
CCCCCCCCCCCCCC[C@@H](O)[C@@H](O)[C@H](CO[C@H]1O[C@H](CO)[C@H](O)[C@H](O)[C@H]1O)NS(=O)(=O)c1ccc(OC)cc1,Active,Active,inactive,–,–,–
